These results are taken from ChEMBL document CHEMBL4043205, “Picomolar inhibition of β-galactosidase (bovine liver) attributed to loop closure” (Bioorg Med Chem, 2017).

The source made the active and inactive calls. The calls are words filed in the database; no cut-off is given here.

Broadly, the IC50 is the concentration that inhibits the measured activity by half. The low end stands for inhibition by little substance, the high end for a need for much substance. One may read the Ki as the dissociation constant of the complex between target and ligand, obtained from inhibition or displacement. High values mean weaker binding, low ones tighter binding.

The target of assay [1] is T1, Beta-galactosidase (Bos taurus, UniProt Q58D55).
T1 sequence (Q58D55 whole entry): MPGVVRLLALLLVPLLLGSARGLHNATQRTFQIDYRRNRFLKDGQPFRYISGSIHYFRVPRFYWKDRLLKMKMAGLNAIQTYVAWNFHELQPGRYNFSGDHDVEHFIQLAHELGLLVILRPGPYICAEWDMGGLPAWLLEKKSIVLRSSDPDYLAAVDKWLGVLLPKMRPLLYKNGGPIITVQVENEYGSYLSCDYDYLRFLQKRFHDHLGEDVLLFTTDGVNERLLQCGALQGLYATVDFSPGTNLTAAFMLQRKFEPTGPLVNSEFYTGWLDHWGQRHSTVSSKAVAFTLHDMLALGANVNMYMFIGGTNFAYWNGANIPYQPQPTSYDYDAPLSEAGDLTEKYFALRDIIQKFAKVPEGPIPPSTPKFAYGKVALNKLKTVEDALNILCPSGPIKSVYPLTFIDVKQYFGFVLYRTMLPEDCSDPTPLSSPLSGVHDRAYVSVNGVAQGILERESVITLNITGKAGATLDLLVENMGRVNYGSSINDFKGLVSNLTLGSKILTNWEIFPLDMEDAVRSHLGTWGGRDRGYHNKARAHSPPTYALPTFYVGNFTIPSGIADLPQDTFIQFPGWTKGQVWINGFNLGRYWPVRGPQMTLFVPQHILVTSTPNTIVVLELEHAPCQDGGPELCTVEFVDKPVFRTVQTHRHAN
The assay can be described thus: Inhibition of bovine liver beta-galactosidase using 4-nitrophenyl-beta-D-galactopyranoside substrate measured over 240 mins at 10 mins intervals by UV/Vis spectroscopy. In outline: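 Bovine liver enzyme in 5 mM HEPES pH 7.50; 4-nitrophenyl-β-D-galactopyranoside mixed with 11 inhibitor dilutions (stocks 0.005–200 μM), equilibrated 30 °C 30 min, then enzyme added. Absorbance at 405 nm followed 240 min; final reads converted to percent inhibition against buffer control, plotted versus log inhibitor concentration; duplicates.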

Assay [2] is described as follows: Inhibition of Aspergillus oryzae beta-galactosidase using 2-chloro-4-nitrophenyl b-dgalactopyranoside substrate relative to control.
Assay [3] in a line: Inhibition of Aspergillus oryzae beta-galactosidase using 2-chloro-4-nitrophenyl b-dgalactopyranoside substrate.
The target of assay [4] is T2, Beta-galactosidase (Bos taurus) (UniProt Q58D55).
T2 sequence (whole entry): T1 sequence (Q58D55 whole entry)
Description: Competitive inhibition of bovine liver beta-galactosidase using 4-nitrophenyl-beta-D-galactopyranoside substrate measured over 240 mins at 10 mins intervals by UV/Vis spectroscopy based Eddie-Hofstee plot.

Assay [5] has as its system Aspergillus oryzae. Description: Inhibition of Aspergillus oryzae beta-galactosidase using 2-chloro-4-nitrophenyl b-dgalactopyranoside substrate by Eddie-Hofstee plot.
Assay [6] concerns Aspergillus oryzae. Description: Inhibition of Aspergillus oryzae beta-galactosidase using 2-chloro-4-nitrophenyl b-dgalactopyranoside substrate by Lineweaver-Burk plot.
Assay [7] addresses T2, Beta-galactosidase (Bos taurus). Description: Binding affinity to bovine liver beta-galactosidase assessed as induction of changes in enzyme molar ellipticity by CD spectroscopy. In outline:
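The bovine liver enzyme stock was diluted in 5 mM HEPES and kept on ice. It was mixed 1:1 by volume with aqueous inhibitor stock and equilibrated. Ellipticity was recorded from 190–275 nm at 0.5 nm resolution in a 10 mm path cell, averaging 5 scans. Spectra were background-corrected for unbound inhibitor and buffer.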

Assay [8] has as its system Aspergillus oryzae. The assay can be described thus: Binding affinity to Aspergillus oryzae beta-galactosidase assessed as induction of changes in enzyme molar ellipticity by CD spectroscopy.
Assay [9] addresses T1, Beta-galactosidase. The assay can be described thus: Inhibition of bovine liver beta-galactosidase pre-incubated for 30 mins with 4-nitrophenyl-beta-D-galactopyranoside substrate before enzyme addition measured over 45 mins at 27 secs intervals by UV/Vis based spectroscopy. In outline: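 Bovine liver enzyme (stock aliquot thawed, diluted in 5 mM HEPES, kept on ice). Varied 4-nitrophenyl-β-D-galactopyranoside with fixed inhibitor, pH 7.50 HEPES, equilibrated 30 °C 30 min before enzyme; 405 nm read for 45 min. Initial rates via ε 13,300 M−1 cm−1, fitted Michaelis-Menten at ≥2 inhibitor levels; competitive Ki from K′m = Km(1+[I]/Ki); duplicates, Lineweaver-Burk check.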

The target in assay [10] is T2, Beta-galactosidase (Bos taurus). Description: Competitive inhibition of bovine liver beta-galactosidase using 4-nitrophenyl-beta-D-galactopyranoside substrate measured over 240 mins at 10 mins intervals by UV/Vis spectroscopy based Lineweaver-Burk plot.

For `N=C1N[C@H](CO)[C@H](O)[C@H](O)[C@H]1O`, the half-inhibitory concentration (IC50) against Beta-galactosidase [1] is > 50000 nM; in assay [2], 830 nM. For the same compound, the Ki in assay [3] is 150 nM; on Beta-galactosidase [9] it was 2000 nM. For the same compound, the “competitive inhibition (qualitative call)” value (from here on “competitive inhibition”) in assay [4] was “Active”. For the same compound, the “inhibition activity (qualitative)” value with Aspergillus oryzae [5] was “Active”. In the assay on Aspergillus oryzae [6], the inhibition activity entry is “Active”. Also, the result (in assay [7]; in the assay with Aspergillus oryzae [8]) was inactive. In addition, the “Inhibition mode (qualitative, Lineweaver-Burk)” value (“Inhibition mode” for short) in assay [10] is “Active”.
On to `OC[C@H]1N/C(=N\Cc2ccccc2)[C@H](O)[C@@H](O)[C@H]1O`, for which the values for the IC50 (against Beta-galactosidase [1]; in [2]) were 18.9 nM and 49 nM, respectively. In addition, the Ki worked out at 21.1 nM in assay [3] and 0.05 nM on Beta-galactosidase [9]. Besides, in assay [4], the “competitive inhibition” value was “Active”. Moreover, the “inhibition activity (qualitative)” value in the assay with Aspergillus oryzae [5] is “Active”. The inhibition activity result in the assay on Aspergillus oryzae [6] was “Active”. In addition, the result (in [7]; in the assay on Aspergillus oryzae [8]) was inactive. Moreover, the “Inhibition mode” value in [10] is “Active”.
In the case of `CCCCCCC/N=C1\N[C@H](CO)[C@H](O)[C@H](O)[C@H]1O`, the half-maximal inhibitory concentration (IC50) at Beta-galactosidase [1] was 24.1 nM; in assay [2], 107 nM. Moreover, the Ki amounted to 10.8 nM in assay [3] and 0.11 nM at Beta-galactosidase [9]. Moreover, the “competitive inhibition” value in assay [4] is “Active”. Besides, in the assay on Aspergillus oryzae [5], the “inhibition activity (qualitative)” value is “Active”. Besides, in the assay with Aspergillus oryzae [6], the inhibition activity result is “Active”. Moreover, the “Inhibition mode” value in [10] is “Active”.
In the case of `Cc1ccccc1C/N=C1\N[C@H](CO)[C@H](O)[C@H](O)[C@H]1O`, the IC50 on Beta-galactosidase [1] was 118 nM; in [2], 623 nM. Also, the Ki in [3] turned out to be 23.6 nM; at Beta-galactosidase [9], 0.2 nM. In addition, the “competitive inhibition” value in [4] is “Active”. Moreover, the “inhibition activity (qualitative)” value in the assay with Aspergillus oryzae [5] was “Active”. Besides, in the assay with Aspergillus oryzae [6], the inhibition activity result was “Active”. Further, the “Inhibition mode” value in assay [10] is “Active”.
With `CC(C)(C)c1ccc(C/N=C2\N[C@H](CO)[C@H](O)[C@H](O)[C@H]2O)cc1`, the IC50 against Beta-galactosidase [1] was determined as 412 nM; in assay [2] it was 122 nM. In addition, the figures for the Ki (in assay [3]; at Beta-galactosidase [9]) were 20.6 nM and 0.11 nM, respectively. Besides, in assay [4], the “competitive inhibition” value was “Active”. Moreover, the “inhibition activity (qualitative)” value with Aspergillus oryzae [5] was “Active”. Further, the inhibition activity entry in the assay with Aspergillus oryzae [6] was “Active”. For the same compound, in assay [10], the “Inhibition mode” value was “Active”.
With `OC[C@H]1N/C(=N\CC2CCCCCC2)[C@H](O)[C@@H](O)[C@H]1O`, the IC50 came out at 45.4 nM on Beta-galactosidase [1] and 36 nM in assay [2]. The Ki in assay [3] is 6.3 nM; at Beta-galactosidase [9] it was 0.16 nM. For the same compound, in assay [4], the “competitive inhibition” value was “Active”. The “inhibition activity (qualitative)” value with Aspergillus oryzae [5] is “Active”. Besides, in the assay on Aspergillus oryzae [6], the inhibition activity entry was “Active”. Moreover, in assay [10], the “Inhibition mode” value is “Active”.
With `CO[C@H]1C(NCc2ccc(C)cc2)=N[C@H](CO)[C@H](O)[C@@H]1O`, the IC50 at Beta-galactosidase [1] stood at 10800 nM; in [2] it was 41400 nM. Besides, the Ki in assay [3] was 3400 nM; on Beta-galactosidase [9] it was 1500 nM. The “competitive inhibition” value in assay [4] is “Active”. Moreover, the “inhibition activity (qualitative)” value in the assay with Aspergillus oryzae [5] is “Active”. Besides, the inhibition activity entry in the assay with Aspergillus oryzae [6] was “Active”. Besides, the outcome (in assay [7]; with Aspergillus oryzae [8]) was inactive. Further, the “Inhibition mode” value in [10] was “Active”.
